The nature of series [1]: Dose normalized AUC (0 to last) in Sprague-Dawley rat at 3 mg/kg, po by HPLC analysis. Format: ADME, organism-based. To be noted: in vivo.
Series [2] can be described thus: Metabolic stability in CD-1 mouse liver microsomes assessed as parent compound remaining at 10 uM preincubated for 10 mins in water bath followed by NADPH addition and measured after 60 mins by LC-MS/MS analysis. The following applies: read-out: Stability. The series is classed as ADME, Microsome.
Series [3] relates to BT-474. Kind of series: Antitumor activity against PI3KCA mutant human BT474 cells xenografted in po dosed BALB/c nude mouse assessed as tumor growth inhibition administered once daily and measured after 30 days by caliper method. Format: functional, organism-based.
The nature of series [4]: Oral bioavailability in BALB/c mouse at 10 mg/kg by HPLC analysis. The following applies: in vivo. Format: ADME, organism-based.
Series [5] can be described thus: Dose normalized AUC (0 to last) in BALB/c mouse at 10 mg/kg, po by HPLC analysis. To be noted: in vivo. The series is classed as ADME, organism-based.
The nature of series [6]: Clearance in BALB/c mouse at 1 mg/kg, […] by HPLC analysis. The series is classed as ADME, organism-based. The following applies: in vivo.
Series [7] is described as follows: Metabolic stability in human liver microsomes assessed as parent compound remaining at 10 uM preincubated for 10 mins in water bath followed by NADPH addition and measured after 60 mins by LC-MS/MS analysis. The series is classed as ADME, Microsome. The following applies: read-out: Stability. On the technique in general: Liver microsomes are a subcellular fraction often used to study metabolism.

Series [8] in a line: Oral bioavailability in Sprague-Dawley rat at 3 mg/kg by HPLC analysis. The series is classed as ADME, organism-based. To be noted: in vivo.
Series [9] has as its target Phosphatidylinositol 4,5-bisphosphate 3-kinase catalytic subunit gamma isoform (Mus musculus, UniProt Q9JHG7). As to the kind of experiment: Inhibition of PI3Kgamma in mouse RAW264.7 cells assessed as reduction in AKT phosphorylation at residue S473 treated with mouse C5a component and measured after 3 mins.
Series [10] in a line: Protein binding in CD-1 mouse plasma measured after 4 hrs by LC-MS/MS analysis. To be noted: read-out: PPB (converted). The series is classed as ADME, cell-free.
Series [11] deals with Mus musculus. Kind of series: In vivo inhibition of PI3K in po dosed BALB/c nude mouse xenografted with PI3KCA mutant human BT474 cells assessed as reduction in AKT phosphorylation administered once daily measured after 1 to 4 hrs by Western blot analysis. Format: functional, organism-based. The following applies: BT-474. Summed up:
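Mice bearing BT-474 subcutaneous xenografts were dosed orally in vehicle 0.5% MC + 0.2% Tween 80. Tumor Akt phosphorylation was assessed for time and dose dependence.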
A general note: Xenograft models place foreign cells or tissue in a host animal.

The target of series [12] is T1, Phosphatidylinositol 4,5-bisphosphate 3-kinase catalytic subunit delta isoform (Homo sapiens, UniProt O00329).
T1 sequence (O00329 whole entry): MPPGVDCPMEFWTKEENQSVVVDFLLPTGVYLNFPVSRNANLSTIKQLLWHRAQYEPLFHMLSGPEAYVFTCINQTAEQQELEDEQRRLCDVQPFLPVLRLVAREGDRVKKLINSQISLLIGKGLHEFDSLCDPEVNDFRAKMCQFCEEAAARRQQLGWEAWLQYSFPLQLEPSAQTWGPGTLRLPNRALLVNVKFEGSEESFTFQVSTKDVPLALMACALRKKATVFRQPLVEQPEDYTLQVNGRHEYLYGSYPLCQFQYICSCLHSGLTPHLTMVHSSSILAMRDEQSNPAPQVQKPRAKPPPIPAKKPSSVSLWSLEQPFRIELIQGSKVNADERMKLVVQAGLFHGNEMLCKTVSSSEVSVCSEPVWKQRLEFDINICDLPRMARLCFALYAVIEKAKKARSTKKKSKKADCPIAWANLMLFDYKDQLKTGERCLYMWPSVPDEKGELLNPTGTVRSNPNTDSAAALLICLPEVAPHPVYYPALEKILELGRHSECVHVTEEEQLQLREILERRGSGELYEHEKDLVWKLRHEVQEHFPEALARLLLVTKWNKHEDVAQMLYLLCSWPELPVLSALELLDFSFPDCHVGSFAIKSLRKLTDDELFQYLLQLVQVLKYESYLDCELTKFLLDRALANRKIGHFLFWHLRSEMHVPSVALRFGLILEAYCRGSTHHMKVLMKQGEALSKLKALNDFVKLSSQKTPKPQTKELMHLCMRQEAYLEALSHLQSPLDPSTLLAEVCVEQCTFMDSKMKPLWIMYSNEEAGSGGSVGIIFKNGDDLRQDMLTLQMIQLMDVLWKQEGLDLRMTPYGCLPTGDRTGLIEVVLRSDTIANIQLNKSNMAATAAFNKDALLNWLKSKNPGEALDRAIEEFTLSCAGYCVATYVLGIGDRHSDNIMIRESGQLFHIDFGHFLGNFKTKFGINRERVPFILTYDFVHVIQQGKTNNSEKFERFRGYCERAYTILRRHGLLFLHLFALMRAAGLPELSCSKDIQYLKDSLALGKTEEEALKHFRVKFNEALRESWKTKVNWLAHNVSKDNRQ
As to the kind of experiment: Inhibition of PI3Kdelta in human Jeko1 cells assessed as reduction in AKT phosphorylation at residue S473 measured after 2 hrs by sandwich ELISA. In general terms: ELISA stands for enzyme-linked immunosorbent assay.

The test system of series [13] is BT-474. As to the kind of experiment: Antitumor activity against PI3KCA mutant human BT474 cells xenografted in BALB/c nude mouse assessed as tumor growth inhibition at 30 mg/kg, po administered once daily for 21 days by caliper method relative to control. Format: functional. To be noted: BT-474, po, 504 h, read-out: TGI. Summed up:
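BT-474 (PIK3CA mutant human breast ductal carcinoma) subcutaneous xenografts in Balb/c nude mice. Oral dosing once daily for 21 days. Vehicle 0.5% MC + 0.2% Tween 80. Read-out is tumor growth inhibition.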

A short description of series [14]: Metabolic stability in Beagle dog liver microsomes assessed as parent compound remaining at 10 uM preincubated for 10 mins in water bath followed by NADPH addition and measured after 60 mins by LC-MS/MS analysis. Format: ADME, Canis lupus familiaris, Microsome. To be noted: read-out: Stability.
The subject of series [15] is BT-474. As to the kind of experiment: Antitumor activity against PI3KCA mutant human BT474 cells xenografted in BALB/c nude mouse assessed as tumor growth inhibition at 30 mg/kg, po administered once daily and measured after 30 days by caliper method relative to control. Format: functional. To be noted: BT-474, po, 720 h, read-out: TGI.
For series [16], the system named is BT-474. As to the kind of experiment: Antitumor activity against PI3KCA mutant human BT474 cells xenografted in BALB/c nude mouse assessed as tumor growth inhibition at 15 mg/kg, po administered once daily and measured after 30 days by caliper method relative to control. Format: functional. The following applies: BT-474, po, 720 h, read-out: TGI.
Series [17] is described as follows: Volume of distribution in BALB/c mouse at 1 mg/kg, iv by HPLC analysis. To be noted: in vivo.
Series [18] concerns the target Phosphatidylinositol 4,5-bisphosphate 3-kinase catalytic subunit alpha isoform (Homo sapiens, UniProt P42336). As to the kind of experiment: Inhibition of PI3Kalpha (unknown origin) using PIP2:3PS peptide as substrate preincubated for 15 mins followed by ATP addition at Km concentration and further incubated for 150 mins by ADP-Glo assay.
Series [19] concerns BT-474. Kind of series: Antitumor activity against PI3KCA mutant human BT474 cells xenografted in BALB/c nude mouse assessed as tumor growth inhibition at 40 mg/kg, po administered once daily and measured after 30 days by caliper method relative to control. Format: functional. To be noted: BT-474, po, 720 h, read-out: TGI.
Series [20] in a line: Metabolic stability in Sprague-Dawley rat liver microsomes assessed as parent compound remaining at 10 uM preincubated for 10 mins in water bath followed by NADPH addition and measured after 60 mins by LC-MS/MS analysis. To be noted: read-out: Stability. The series is classed as ADME, Microsome.
Series [21] concerns the target Phosphatidylinositol 4,5-bisphosphate 3-kinase catalytic subunit beta isoform (Homo sapiens, UniProt P42338). As to the kind of experiment: Inhibition of PI3Kbeta in human MDA-MB-468 cells assessed as reduction in AKT phosphorylation at residue S473 measured after 30 mins by sandwich ELISA.

The record followed here is ChEMBL document CHEMBL4619796, “Discovery of 3-Quinazolin-4(3H)-on-3-yl-2,N-dimethylpropanamides as Orally Active and Selective PI3Kα Inhibitors” (ACS Med Chem Lett, 2020).

Phosphatidylinositol 4,5-bisphosphate 3-kinase catalytic subunit gamma isoform, sequence (Q9JHG7 whole entry, canonical isoform): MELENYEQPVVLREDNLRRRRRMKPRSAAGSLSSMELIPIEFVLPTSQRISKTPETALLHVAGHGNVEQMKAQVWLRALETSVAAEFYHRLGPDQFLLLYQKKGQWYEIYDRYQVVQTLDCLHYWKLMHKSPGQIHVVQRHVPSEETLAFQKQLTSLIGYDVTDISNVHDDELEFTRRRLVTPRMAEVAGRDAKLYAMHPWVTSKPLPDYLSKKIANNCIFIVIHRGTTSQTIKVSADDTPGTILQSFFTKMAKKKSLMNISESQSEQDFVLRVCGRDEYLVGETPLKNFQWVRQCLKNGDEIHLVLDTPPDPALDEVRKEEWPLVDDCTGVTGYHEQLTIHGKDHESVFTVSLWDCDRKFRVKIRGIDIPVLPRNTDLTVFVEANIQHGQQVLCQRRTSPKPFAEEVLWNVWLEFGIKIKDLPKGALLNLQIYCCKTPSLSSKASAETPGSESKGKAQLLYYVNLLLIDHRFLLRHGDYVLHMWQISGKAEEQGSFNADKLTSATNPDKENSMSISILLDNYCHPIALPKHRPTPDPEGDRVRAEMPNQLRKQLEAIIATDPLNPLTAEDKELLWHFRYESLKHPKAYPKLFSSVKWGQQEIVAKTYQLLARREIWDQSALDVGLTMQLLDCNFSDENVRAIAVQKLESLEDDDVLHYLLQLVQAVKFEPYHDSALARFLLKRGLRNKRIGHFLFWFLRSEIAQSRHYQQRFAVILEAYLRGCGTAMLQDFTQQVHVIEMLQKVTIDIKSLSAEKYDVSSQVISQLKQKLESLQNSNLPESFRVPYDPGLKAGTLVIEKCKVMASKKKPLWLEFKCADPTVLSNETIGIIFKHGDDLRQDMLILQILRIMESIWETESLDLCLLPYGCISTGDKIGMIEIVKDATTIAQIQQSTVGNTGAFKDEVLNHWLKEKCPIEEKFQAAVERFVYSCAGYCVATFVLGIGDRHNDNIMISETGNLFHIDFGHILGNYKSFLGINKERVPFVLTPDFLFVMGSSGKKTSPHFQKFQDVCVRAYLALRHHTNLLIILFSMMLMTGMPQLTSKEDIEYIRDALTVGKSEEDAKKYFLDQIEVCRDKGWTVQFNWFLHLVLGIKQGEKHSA
Phosphatidylinositol 4,5-bisphosphate 3-kinase catalytic subunit alpha isoform, sequence (P42336 whole entry, canonical isoform): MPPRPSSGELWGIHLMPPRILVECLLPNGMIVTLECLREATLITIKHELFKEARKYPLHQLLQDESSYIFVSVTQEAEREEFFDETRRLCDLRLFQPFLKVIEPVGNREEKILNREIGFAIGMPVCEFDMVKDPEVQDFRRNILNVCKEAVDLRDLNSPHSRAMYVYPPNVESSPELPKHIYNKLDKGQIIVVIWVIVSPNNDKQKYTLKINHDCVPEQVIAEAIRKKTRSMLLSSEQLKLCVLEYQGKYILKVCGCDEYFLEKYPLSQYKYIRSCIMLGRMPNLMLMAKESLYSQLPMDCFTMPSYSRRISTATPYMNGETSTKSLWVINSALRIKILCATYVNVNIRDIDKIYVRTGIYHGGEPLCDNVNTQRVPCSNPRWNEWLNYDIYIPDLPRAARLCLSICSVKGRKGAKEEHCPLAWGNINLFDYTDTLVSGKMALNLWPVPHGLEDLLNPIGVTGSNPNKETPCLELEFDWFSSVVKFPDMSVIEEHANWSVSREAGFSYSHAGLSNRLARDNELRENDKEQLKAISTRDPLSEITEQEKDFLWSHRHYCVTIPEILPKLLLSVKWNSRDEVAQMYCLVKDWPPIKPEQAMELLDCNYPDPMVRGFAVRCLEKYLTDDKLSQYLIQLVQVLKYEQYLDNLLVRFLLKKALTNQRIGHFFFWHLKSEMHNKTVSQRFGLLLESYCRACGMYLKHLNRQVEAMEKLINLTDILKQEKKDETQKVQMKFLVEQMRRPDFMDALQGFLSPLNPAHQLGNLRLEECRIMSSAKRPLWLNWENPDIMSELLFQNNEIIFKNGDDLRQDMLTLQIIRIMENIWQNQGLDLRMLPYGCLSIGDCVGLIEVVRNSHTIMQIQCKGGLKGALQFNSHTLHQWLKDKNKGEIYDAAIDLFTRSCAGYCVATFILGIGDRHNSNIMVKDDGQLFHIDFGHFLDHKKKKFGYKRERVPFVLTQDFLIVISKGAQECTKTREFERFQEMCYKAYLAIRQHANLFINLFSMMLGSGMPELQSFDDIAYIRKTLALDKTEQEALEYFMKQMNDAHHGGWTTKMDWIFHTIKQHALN
Phosphatidylinositol 4,5-bisphosphate 3-kinase catalytic subunit beta isoform, sequence (P42338 whole entry, canonical isoform): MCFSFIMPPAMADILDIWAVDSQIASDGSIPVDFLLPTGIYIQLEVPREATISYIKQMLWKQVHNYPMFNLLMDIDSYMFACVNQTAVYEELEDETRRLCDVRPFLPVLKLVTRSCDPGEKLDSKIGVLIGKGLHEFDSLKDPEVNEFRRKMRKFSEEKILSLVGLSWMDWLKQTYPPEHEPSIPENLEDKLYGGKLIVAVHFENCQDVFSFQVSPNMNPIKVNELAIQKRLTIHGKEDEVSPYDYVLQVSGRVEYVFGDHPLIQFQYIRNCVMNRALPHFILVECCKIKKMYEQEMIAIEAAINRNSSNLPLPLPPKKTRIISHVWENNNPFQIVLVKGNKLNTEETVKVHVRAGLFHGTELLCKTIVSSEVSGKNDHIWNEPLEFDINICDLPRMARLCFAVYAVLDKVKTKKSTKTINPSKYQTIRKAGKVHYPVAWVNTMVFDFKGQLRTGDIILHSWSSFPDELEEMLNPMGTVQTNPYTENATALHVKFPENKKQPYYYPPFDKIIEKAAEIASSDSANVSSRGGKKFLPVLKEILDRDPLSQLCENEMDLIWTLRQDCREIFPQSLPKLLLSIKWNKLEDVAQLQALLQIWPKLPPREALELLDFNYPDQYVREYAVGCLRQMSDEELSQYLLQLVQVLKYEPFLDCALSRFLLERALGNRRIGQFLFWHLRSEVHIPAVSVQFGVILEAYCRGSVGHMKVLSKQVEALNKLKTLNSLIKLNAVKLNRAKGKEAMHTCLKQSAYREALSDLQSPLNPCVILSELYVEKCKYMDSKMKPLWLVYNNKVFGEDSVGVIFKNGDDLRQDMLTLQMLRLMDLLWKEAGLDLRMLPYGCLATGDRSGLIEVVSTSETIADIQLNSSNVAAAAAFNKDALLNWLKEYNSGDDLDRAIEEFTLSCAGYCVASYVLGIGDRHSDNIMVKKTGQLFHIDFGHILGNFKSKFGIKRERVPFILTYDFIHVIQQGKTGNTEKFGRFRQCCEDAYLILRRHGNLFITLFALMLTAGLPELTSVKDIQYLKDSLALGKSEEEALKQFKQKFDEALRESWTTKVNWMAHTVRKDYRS

The term bioavailability denotes the share of a dose that reaches the circulation, judged against a reference dose that is usually intravenous. Read a low bioavailability as poor availability. Broadly, the CL/F is clearance divided by bioavailability, as obtained after extravascular dosing. For orientation: IC50 means the concentration needed to halve the response being measured. One may read the Vd as the apparent volume that relates the amount in the body to the concentration in plasma or blood. Read a low Vd as confinement near the circulation. On to `CNC(=O)[C@H](C)Cn1cnc2ccc(-c3cnc(OC)c(NS(=O)(=O)c4ccc(F)cc4Cl)c3)cc2c1=O`, for which the AUClast/dose in series [1] turned out to be 2711 nM·h; in series [5], 3090 nM·h. Moreover, the remaining at 1 h, 10 µM in [2] was 32.7%; in series [7] it was 44.6%; in series [14], 53.9%; in series [20], 32%. Further, in [3], the TGI entry is “Dose-dependent effect”. In addition, the bioavailability was 59.4% in series [4] and 46.9% in [8]. The compound also gave a CL/F in [6] of 4.2 mL/min/kg. The IC50 in [9] was above 10 µM; in series [12], 0.183 µM; in series [18], 0.0018 µM; in series [21] it was 1.39 µM. Moreover, the fraction unbound at 4 h in series [10] was 0.014. In addition, the inhibition result in series [11] was “Dose-dependent effect”. Further, the inhibition in vivo at 30 mg/kg stood at 73% in [13] and 86% in series [15]. Besides, the inhibition in vivo at 15 mg/kg in series [16] was found to be 62.5%. The Vd in series [17] turned out to be 0.179 L/kg. In addition, the inhibition in vivo at 40 mg/kg in series [19] turned out to be 90.7%.
